Laboratory results reported in ChEMBL document CHEMBL3244309, “Structure-activity relationships of aminoalkyl and -aryl glycosides having insulin-like activity” (1978).

tested on: Rattus norvegicus; test: In vivo insulin-like activity in rat omental adipose tissue assessed as stimulation of lipogenesis by measuring conversion of [14C]glucose to [14C]lipids at 500 mg/kg, ip after 2 hrs; type: functional; conditions: route intraperitoneal
Outline: (§1)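 Overnight-fasted female rats (140–150 g) given one ip injection of saccharide neutralized to pH 7.5 with 0.1 N HCl, together with [14C]glucose (2 μCi/rat), in physiological saline. Controls received the same solution without saccharide or insulin; insulin reference was 200 mU/kg. After 2 h, 14C incorporated per gram of tissue was measured: diaphragm glycogen and omental adipose total lipids. Mean of five animals, % above control.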

`NCCCCCCS[C@@H]1O[C@H](CO)[C@@H](O)[C@H](O)[C@@H]1O` gave an Activity of 86%.

tested on: not listed separately; test: Insulin-like activity in albino CD rat fat cells assessed as stimulation of oxidation of [14C]glucose to 14CO2 at 50 ug/ml after 2 hrs by scintillation counting analysis relative to insulin; type: functional; conditions: not given

First: NCCCCCCS[C@H]1O[C@H](CO)[C@@H](O)[C@H](O)[C@@H]1O
Second: NCCCCCCS[C@@H]1O[C@H](CO)[C@@H](O)[C@H](O)[C@@H]1O
The Activity of the first is higher: 132.4% for the first, 109.7% for the second.

Going from `NCCCCCCSC[C@@H](O)[C@@H](O)[C@H](O)[C@H](O)CO` to `NCCCCCCSC1O[C@H]([C@H](O)CO)[C@H](O)[C@@H]1O` (some centres not stated), the Activity rises from 0% to 93.6%.

Compared with `NCCCCCCS[C@H]1O[C@H](CO)[C@H](O)[C@H](O)[C@@H]1O`, `CNC(=O)NC[C@H]1O[C@@H](SCCCCCCN)[C@@H](O)[C@@H](O)[C@@H]1O` is higher in Activity: 109.9% for the first, 129% for the second.

tested on: not listed separately; test: Insulin-like activity in albino CD rat fat cells assessed as stimulation of oxidation of [14C]glucose to 14CO2 at 750 ug/ml after 2 hrs by scintillation counting analysis relative to insulin; type: functional; conditions: not given

`Nc1ccc(O[C@H]2O[C@H](CO)[C@@H](O)[C@H](O)[C@@H]2O)cc1` showed an Activity of 23.9%.

tested on: not listed separately; test: Insulin-like activity in albino CD rat fat cells assessed as stimulation of oxidation of [14C]glucose to 14CO2 at 100 ug/ml after 2 hrs by scintillation counting analysis relative to insulin; type: functional; conditions: not given

Going from `Nc1ccc(O[C@H]2O[C@H](CO)[C@@H](O)[C@H](O)[C@@H]2O)cc1` to `NCc1ccc(O[C@H]2O[C@H](CO)[C@@H](O)[C@H](O)[C@@H]2O)cc1`, the Activity rises from 2.9% to 6.4%.

Going from `NCCCCCCC(=O)NCCCCCCS[C@H]1O[C@H](CO)[C@@H](O)[C@H](O)[C@@H]1O` to `NCCCCCCCCS[C@H]1O[C@H](CO)[C@@H](O)[C@H](O)[C@@H]1O`, the Activity falls from 47.1% to 0%.

Compared with `NCCCCCCS[C@H]1O[C@H](CO)[C@@H](O)[C@H](O)[C@@H]1O`, `NCCCCCCS[C@@H]1O[C@H](CO)[C@@H](O)[C@H](O)[C@@H]1O` is higher in Activity: 40.8% for the first, 80% for the second.

First: NCCCCCCS
Second: CSCCCCCCN
The Activity of the first is lower: 15.5% for the first, 24.8% for the second.

Compared with `NCCCCCCSCC(O)CO` (configuration not stated), `NCCCCCCCS[C@H]1O[C@H](CO)[C@@H](O)[C@H](O)[C@@H]1O` is higher in Activity: 6.9% for the first, 14.8% for the second.

First: O=C([O-])CCCCCS[C@H]1O[C@H](CO)[C@@H](O)[C@H](O)[C@@H]1O.[Na+]
Second: NCCCCCS[C@H]1O[C@H](CO)[C@@H](O)[C@H](O)[C@@H]1O
The Activity of the first is lower: 0% for the first, 6.1% for the second.

First: CCCCCCCS[C@H]1O[C@H](CO)[C@@H](O)[C@H](O)[C@@H]1O
Second: NCCCCCCS[C@@H]1O[C@H](CO)[C@@H](O)[C@H](O)[C@H]1O
The Activity of the first is lower: 0% for the first, 43.8% for the second.

First: CNCCCCCCS[C@H]1O[C@H](CO)[C@@H](O)[C@H](O)[C@@H]1O
Second: NCCCCCCS[C@H]1O[C@H](CO)[C@H](O)[C@@H](O)[C@@H]1O
The Activity of the first is lower: 0% for the first, 63.7% for the second.

Going from `CN(C)CCCCCCS[C@H]1O[C@H](CO)[C@@H](O)[C@H](O)[C@@H]1O` to `NCCCCCCS[C@@H]1O[C@H](CO)[C@H](O)[C@@H](O)[C@@H]1O`, the Activity rises from 0% to 75.2%.

Compared with `C[N+](C)(C)CCCCCCS[C@H]1O[C@H](CO)[C@@H](O)[C@H](O)[C@@H]1O.[I-]`, `NCCCCCCS[C@@H]1O[C@H](CO)[C@H](O)[C@H](O)[C@H]1O` is higher in Activity: 0% for the first, 68.8% for the second.

`N[C@@H]1O[C@H](CO)[C@@H](O)[C@H](O)[C@@H]1O` and `NC[C@H]1O[C@H](CO)[C@@H](O)[C@H](O)[C@@H]1O` are the same in Activity: 0% for the first, 0% for the second.

`NCCS[C@H]1O[C@H](CO)[C@@H](O)[C@H](O)[C@@H]1O` and `NCCCCS[C@H]1O[C@H](CO)[C@@H](O)[C@H](O)[C@@H]1O` are the same in Activity: 0% for the first, 0% for the second.

Going from `Nc1ccc(CS[C@H]2O[C@H](CO)[C@@H](O)[C@H](O)[C@@H]2O)cc1` to `NCc1ccc(CS[C@H]2O[C@H](CO)[C@@H](O)[C@H](O)[C@@H]2O)cc1`, the Activity rises from 0% to 9.2%.

Going from `NCc1ccccc1O[C@H]1O[C@H](CO)[C@@H](O)[C@H](O)[C@@H]1O` to `NCCCCCCO[C@@H]1O[C@H](CO)[C@@H](O)[C@H](O)[C@H]1O`, the Activity rises from 0% to 23.3%.

First: NCCCCCCO[C@H]1O[C@H](CO)[C@@H](O)[C@H](O)[C@@H]1O
Second: NCCCCCCS(=O)(=O)[C@H]1O[C@H](CO)[C@@H](O)[C@H](O)[C@@H]1O
The Activity of the first is lower: 23.3% for the first, 33.3% for the second.

Compared with `NCCCCCC(=O)N[C@@H]1O[C@H](CO)[C@@H](O)[C@H](O)[C@@H]1O`, `NCCCCCCC(=O)N[C@@H]1O[C@H](CO)[C@@H](O)[C@H](O)[C@@H]1O` is higher in Activity: 2.6% for the first, 20.5% for the second.

Compared with `NCCCCCCCC(=O)N[C@@H]1O[C@H](CO)[C@@H](O)[C@H](O)[C@@H]1O`, `CC(=O)N[C@@H]1[C@@H](O)[C@H](O)[C@@H](CO)O[C@H]1SCCCCCCN` is higher in Activity: 22.4% for the first, 36.3% for the second.

Compared with `NCCCCCCS[C@H]1O[C@H](CO[C@H]2O[C@H](CO)[C@@H](O)[C@H](O)[C@@H]2O)[C@@H](O)[C@H](O)[C@@H]1O`, `NCCCCCCS[C@H]1O[C@H](CO)[C@@H](O[C@H]2O[C@H](CO)[C@@H](O)[C@H](O)[C@@H]2O)[C@H](O)[C@@H]1O` is higher in Activity: 21.6% for the first, 37.3% for the second.

First: NCCCCCCS[C@H]1O[C@H](CO)[C@@H](O)[C@H](O[C@H]2O[C@H](CO)[C@@H](O)[C@H](O)[C@@H]2O)[C@@H]1O
Second: NCCCCCCS[C@H]1O[C@H](CO)[C@@H](O)[C@H](O)[C@@H]1O[C@H]1O[C@H](CO)[C@@H](O)[C@H](O)[C@@H]1O
The Activity of the first is lower: 15.7% for the first, 21.6% for the second.

First: NCCCCCCS[C@@H]1O[C@H](CO)[C@@H](O)[C@H](O)[C@@H]1O[C@H]1O[C@H](CO)[C@@H](O)[C@H](O)[C@@H]1O
Second: NCCCCCCS[C@H]1O[C@H](CO)[C@@H](OC(N)=O)[C@H](O)[C@@H]1O
The Activity of the first is lower: 0% for the first, 64.2% for the second.

Compared with `C[C@H]1O[C@H](SCCCCCCN)[C@@H](O)[C@@H](O)[C@@H]1O`, `COC[C@H]1O[C@H](SCCCCCCN)[C@@H](O)[C@@H](O)[C@@H]1O` is higher in Activity: 0% for the first, 37.5% for the second.

`NCCCCCCS[C@H]1O[C@H](COC(N)=O)[C@@H](O)[C@H](O)[C@@H]1O` showed an Activity of 102.9%.

tested on: Rattus norvegicus; test: In vivo insulin-like activity in rat diaphragm muscle assessed as stimulation of glycogenolysis by measuring conversion of [14C]glucose to [14C]glycogen at 500 mg/kg, ip after 2 hrs; type: functional; conditions: route intraperitoneal, in the assay text read “glycogenesis” for “glycogenolysis”; outline: as §1

For `NCCCCCCS[C@@H]1O[C@H](CO)[C@@H](O)[C@H](O)[C@@H]1O`, the Activity was 74%.
